High-throughput results from PubChem.
This is a sample that favours compounds with a hit; in the whole collection about 2% have one here.
NR2E3 ag-1: NR2E3 (human) agonism. inhibition of corepressor binding, % at 4.78 µM. GST-NR2E3/biotin-RetCOR TR-FRET, 1536-well. 320,000 tested, 0.12% active;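 active = percent inhibition above the cutoff of mean plus 3 SD of all tested compounds, set per screening campaign, cut at about 20% in these data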;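 note: 0% = DMSO wells and 100% = biotin wells as full block of FRET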
Target sequence (Q9Y5X4 whole entry, looked up): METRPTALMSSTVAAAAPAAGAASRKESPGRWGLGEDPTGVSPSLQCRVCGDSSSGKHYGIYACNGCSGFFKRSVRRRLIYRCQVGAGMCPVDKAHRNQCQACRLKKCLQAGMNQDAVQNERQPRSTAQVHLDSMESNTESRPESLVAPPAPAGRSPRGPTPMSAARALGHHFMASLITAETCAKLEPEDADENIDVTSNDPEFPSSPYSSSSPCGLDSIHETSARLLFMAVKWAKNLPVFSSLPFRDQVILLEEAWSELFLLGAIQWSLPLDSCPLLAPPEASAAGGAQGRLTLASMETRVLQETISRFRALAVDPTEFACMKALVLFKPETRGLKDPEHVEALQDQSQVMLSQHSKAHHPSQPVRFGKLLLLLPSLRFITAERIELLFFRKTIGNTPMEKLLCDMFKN
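Test system – NR2E3–RetCOR corepressor complex · Quantity – NR2E3 fusion 1.35 nM · Buffer or medium – Tris pH 7.5 · Incubation – Compound–protein incubation for 5 h at 4 °C · Technique – TR-FRET, Eu(K)-anti-GST donor, streptavidin-D2 acceptor, ex 340, em 617/671 nm · Evaluation – percent inhibition of 671/617 nm emission ratio versus biotin and DMSO controls · Plate – 1536-well format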
Neddylation inh: inhibitors of human cullin neddylation. AID 651699. P61081+Q13564. 360,000 tested, 0.58% active. calls only at 25 µM. TR-FRET cullin neddylation, biochemical; in the data active = inhibition above about 36%
NR2E3 ag-2: agonists of human NR2E3 nuclear receptor | inhibition of corepressor binding, % at 3.98 µM | CHO-S Gal4-NCOR/VP16-NR2E3 two-hybrid, luciferase | Q9Y5X4 | 360,000 tested, 0.35% active;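 active = inhibition above the mean of all tested compounds plus 3 SD, cut at about 70% in these data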;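 note: 0% = DMSO with NR2E3 transfected cells and 100% = cells lacking NR2E3 construct; higher means lower luciferase signal from less NR2E3 corepressor binding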
PG9 Ab binder: PG9 antibody binding by small molecule. TR-FRET gp120-PG9 antibody binding. inhibition, % at 6.7 µM. 360,000 tested, 0.43% active. AID 624416; in the data active = inhibition above about 8.5%
NR1D1 modulator: Rev-erb alpha (human) modulation; Rev-erbα–FITC-DNA binding, fluorescence polarization, 90 min; activity, % at 10 µM; 370,000 tested, 0.79% active;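 active = activity above about 14%, limit read from the data; passing the limit was not always enough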;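 note: 0% = DMSO wells with 35 nM protein and 100% = DMSO wells with 750 nM protein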
PG9 bind confirm: PG9 antibody binding, confirmed; TR-FRET PG9 antibody binding, biochemical; AID 651571; inhibition, % at 6.7 µM; shares compounds with PG9 Ab binder; 1,500 tested, 90% active; in the data active = inhibition above about 9%
PGV04 Ab binding: counter-screen for PG9 binders: binding control antibody PGV04; shares compounds with PG9 Ab binder; TR-FRET PGV04 antibody-gp120 binding, biochemical; inhibition, % at 6.7 µM; 1,500 tested, 95% active; AID 651604; in the data active = inhibition above about 9.5%
Rev-erbA confirm: Rev-erb alpha (human) modulation, hit confirmation; shares compounds with NR1D1 modulator; Rev-erb alpha FITC-DNA binding, fluorescence polarization, 90 min; 3,000 tested, 61% active; activation, % at 25 µM;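 active = activation at or above a set limit, or at least 3 SD above the negative control mean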;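 note: 0% = 35 nM protein with DMSO and 100% = 750 nM protein high control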
RORg DNA counter: affects RORgamma DNA binding in a Rev-erb alpha counter-screen | shares compounds with NR1D1 modulator | purified RORgamma protein-FITC-DNA binding, fluorescence polarization | IC50, µM | 910 tested, 8% active | AID 1259320;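 active = Compounds whose fitted half-maximal concentration for disrupting protein-DNA binding is below 10 micromolar; the record names Rev-erb in its text, so the target is in doubt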
* marks the source's active call; other numbers are inactive results; i = inactive; . = no result given.

SMILES	NR2E3 ag-1	Neddylation inh	NR2E3 ag-2	PG9 Ab binder	NR1D1 modulator	PG9 bind confirm	PGV04 Ab binding	Rev-erbA confirm	others
Cn1c2ccccc2c(=O)c2c(=O)n(Cc3ccccc3)c(-c3ccc(F)cc3)nc21	-2	i	-4	21*	28*	28*	39*	30*
Cc1cccc(Nc2ncnc3ccc(Br)cc23)c1	7	i	-10	0	10	.	.	.
C=CCNC(=O)c1ccc(Cn2c(=S)[nH]c3cc4c(cc3c2=O)OCO4)cc1	-54	i	10	23*	58*	16*	31*	64*	RORg DNA counter=i
Cc1csc2c(=O)sc(NC(=O)c3ccc(F)cc3)nc12	4	i	-7	-3	3	.	.	.
COc1cc(NC(=O)c2ccc(-c3ccc(Br)cc3)o2)ccc1NC(=O)C(C)C	0	.	-11	22*	37*	41*	30*	16
N#Cc1ccsc1NC(=O)COC(=O)c1cc(Br)ccc1O	9	i	-49	34*	48*	38*	60*	32*	RORg DNA counter=>40
Nc1nc2c(-c3ccc(Br)cc3)nnn2c2ccccc12	2	i	-154	11*	5	13*	30*	.
CN(C)C(=O)CSc1nc(-c2ccccc2)c(-c2ccccc2)o1	7	i	10	-2	7	.	.	.
O=C1CCC[C@H]2C[C@H](NCc3ccccc3F)CC[C@]23CCCN13	.	.	.	.	3	.	.	.
CCOc1ccc(S(=O)(=O)Nc2nc3ccccc3nc2-n2ccc(=NC(=O)c3ccccc3C)cc2)cc1	-1	i	-2	40*	39*	32*	65*	59*	RORg DNA counter=>40
CCNc1nc(Cl)nc(-c2cn(-c3ccccc3)c3ccccc23)n1	1	i	-1	11*	42*	9.0*	9.4*	14
CCc1cc(C(=O)N2CCCc3ccccc32)sc1C	0	i	-44	3	-1	.	.	.
CO[C@@]12[C@@H]3N[C@H]3CN1C1=C(C(=O)C(N)=C(C)C1=O)[C@@H]2COC(N)=O	.	.	.	.	-7	.	.	.
C[C@@H](NC(=O)c1ncn2c1c(=O)[nH]c1ccc(Br)cc12)c1ccccc1	.	i	-13	18*	132*	46*	54*	23*
O=C(CCCCn1c(=S)[nH]c2ccsc2c1=O)NCc1ccc2c(c1)OCO2	1	i	18	15*	20*	16*	28*	14
O=c1c2[nH]c3ccccc3c2ncn1CCC1=CCCCC1	-2	i	-38	-1	-6	.	.	.
S=c1[nH]cc(-c2ccc(Cl)cc2)n1Cc1ccccc1	1	i	1	16*	26*	17*	21*	13
CCCCN1CCN(C(=O)Cn2c(=O)c3ccccc3n(CC)c2=O)CC1	.	.	.	.	-4	.	.	.
Cc1ccc(CNC(=O)CN(C)S(=O)(=O)c2ccc3c(c2)n(C)c(=O)c(=O)n3C)cc1	-1	i	5	.	.	.	.	.
COc1cc(OC)cc(C(=O)N=c2sc3ccccc3n2C)c1	2	i	-30	2	16	.	.	.
Cc1c(C(=O)NC2CC(C)(C)NC(C)(C)C2)oc2c(Cl)cccc12	.	i	3	0	1	.	.	.
COc1cc(C(=O)N2CCC(N3CCN(C)CC3)CC2)ccc1Nc1ncc2c(n1)N(C)c1ccccc1C(=O)N2C	.	.	.	1	0	.	.	.
COc1ccc(CN2C(=O)CCCC2(C)c2nnnn2-c2ccc3c(c2)OCCO3)cc1 (centres undefined)	.	.	.	.	2	.	.	.
COC(=O)c1ccc(NC(=O)c2ccc3nc(C)sc3c2)cc1	-2	i	-113	29*	39*	32*	49*	18*
Cc1cc(C(=O)c2ccc3ccccc3c2)c(C)o1	-1	i	-17	-1	-4	.	.	.
SMILES	NR2E3 ag-1	Neddylation inh	NR2E3 ag-2	PG9 Ab binder	NR1D1 modulator	PG9 bind confirm	PGV04 Ab binding	Rev-erbA confirm	others
CC1(C)CC(=O)C=C(Nc2ccccc2NC(=O)c2cccc(F)c2F)C1	.	.	.	.	-5	.	.	.
CCN(C(=O)COC(=O)c1c(NC(C)=O)sc(C)c1C)c1c(N)n(Cc2ccccc2)c(=O)[nH]c1=O	.	i	-29	4	-15	.	.	.
N#C/C(C(=O)NCc1ccco1)=C1/SC=C(c2ccccc2)N1c1ccccc1	-2	i	-1	41*	38*	42*	59*	30*
Cc1ccc2nc(NC(=O)c3ccc4c(c3)OCO4)sc2c1	-7	i	-116	18*	29*	21*	32*	12
CCOc1ccccc1CNC(=O)C1CCN(c2nnc(C)c3c(C)n(-c4ccc(C)cc4)nc23)CC1	-14	i	18	9.3*	44*	12*	33*	34*	RORg DNA counter=>40
Cc1cccc(-c2nc3sc(C)cc3c(=O)o2)c1	0	.	-7	-1	0	.	.	.
Cc1cc(NC(=O)CSc2nc3c(C)cccc3cc2C#N)no1	-38	i	-27	27*	83*	43*	72*	53*	RORg DNA counter=>40
C[C@@H]1CN([C@H](C)CO)C(=O)CCCn2nncc2CO[C@@H]1CN(C)S(=O)(=O)c1ccc(-n2cccn2)cc1	.	i	-4	-1	8	.	.	.
CC1CN(S(=O)(=O)c2ccc(C(=O)Nc3nc(-c4cc5ccccc5o4)cs3)cc2)CC(C)O1 (centres undefined)	-1	i	-4	63*	64*	71*	79*	12
CC[n+]1c(/C=C/c2ccc(N(C)C)cc2)ccc2ccccc21	-25	i	21	-50	-8	.	.	.
CCS(=O)(=O)N1CCC(C(=O)NCc2ccccn2)CC1	1	i	-1	-1	0	.	.	.
Cc1ccsc1C(=O)OCC(=O)NC1CCCCC1	.	i	-43	1	-9	.	.	.
COc1ccc2cc(OCC(=O)NNC(=O)Nc3ccc(F)cc3)ccc2c1	3	i	-3	23*	42*	34*	45*	35*	RORg DNA counter=3.1*
NS(=O)(=O)c1ccc2nc(NC(=O)c3ccc4c(c3)OCCO4)sc2c1	-1	i	-20	37*	33*	33*	46*	12
Cc1cc(N2CCN(CC(C)(C)O)C[C@@H]2C)ccc1N1CCN(Cc2ccccc2)[C@@H](C)C1	.	.	.	1	-5	.	.	.
CCCCCCn1c(SCC(=O)Nc2cc(C)on2)nc2ccccc2c1=O	1	i	-1	31*	41*	23*	32*	18*
CCOc1ccccc1-c1nc(-c2cc3ccc(C)cc3[nH]c2=O)no1	2	i	16	18*	66*	13*	27*	44*
